# Published values collected from several papers.
# Protocols differ between the studies behind these lines.
# Abl1: Tyrosine-protein kinase ABL1 (Abl1, Mus musculus, UniProt P00520)
# PBRM1 BD2: Protein polybromo-1, BD2 (PBRM1, Homo sapiens, UniProt Q86U86)
# PBRM1 bromodomain: Protein polybromo-1, bromodomain (PBRM1, Homo sapiens, UniProt Q86U86)
Compound,target,test,test system,setting,measurement,result
CCCOc1ccc(OC)c(F)c1C(=O)c1ccc(C(=O)N[C@@H]2CNC[C@H]2NC(=O)c2ccc3[nH]ncc3c2)cc1,Abl1,"enzyme activity, inhibitor",,10 µM,remaining activity,63%
Cc1ccc(NC(=O)c2ccc(C)c(C(F)(F)F)c2)cc1C#Cc1nn(C2CCC(O)CC2)c2ncnc(N)c12 (centres unmarked),Abl1,cell-free assay,,10 µM,remaining signal,-2%
Cc1cc2c(cc1N1C(=O)c3cccc4c(Cl)ccc(c34)C1=O)n(C)c(=O)n2C,"Bromodomain-containing protein 2, BD2 (BRD2, Homo sapiens, UniProt P25440)","thermal stability, DSF",,10 µM,ΔTm,0.4 °C
CCC1=C[C@@H]2CN(C1)Cc1c([nH]c3ccccc13)[C@@](C(=O)OC)(c1cc3c(cc1OC)N(C)[C@H]1[C@@](O)(C(=O)OC)[C@H](OC(C)=O)[C@]4(CC)C=CCN5CC[C@]31[C@@H]54)C2,"Organic cation/carnitine transporter 2 (SLC22A5, Homo sapiens, UniProt O76082)","transporter uptake, inhibitor",HEK293,100 µM,remaining activity,15.3%
CCC(/C=C1\CCn2c1nc(=O)c1ccc(Cl)cc12)CC,PBRM1 BD2,"thermal stability, DSF",,100 µM,ΔTm,2.07 °C
CN(C)C1CCN(CC#Cc2nn(C3CCCC3)c3nc(NCc4ccccc4)ncc23)C1 (centres unmarked),"Serine/threonine-protein kinase Sgk1 (SGK1, Homo sapiens, UniProt O00141)","enzyme activity, inhibitor, FRET",,0.1 µM,inhibition,6%
CC(C)(C)C/C=C1\CCn2c1nc(=O)c1c(Cl)cccc12,PBRM1 BD2,"thermal stability, DSF",,100 µM,ΔTm,4.96 °C
C[S+]([O-])c1ccc(-c2nc(-c3ccncc3)c(-c3ccc(F)cc3)[nH]2)cc1 (centres unmarked),PBRM1 bromodomain,"thermal stability, DSF",,10 µM,ΔTm,1.33 °C
Nc1ncnc2occ(-c3ccc(NC(=O)Nc4cc(C(F)(F)F)ccc4F)cc3)c12,"Receptor tyrosine-protein kinase erbB-3 (ERBB3, Homo sapiens, UniProt P21860)","cell-free assay, inhibitor",,20 µM,remaining signal,73%
CCC(/C=C1\CCn2c1nc(=O)c1ccc(O)cc12)CC,PBRM1 BD2,"thermal stability, DSF",,100 µM,ΔTm,3.49 °C
CC(C)(O)[C@H]1CC[C@H](Nc2ccc3ncc(-c4cccc(C(F)(F)F)c4)n3n2)CC1,"Serine/threonine-protein kinase N3 (PKN3, Homo sapiens, UniProt Q6P5Z2)","enzyme activity, inhibitor",,1 µM,remaining activity,40.2%
CCC(/C=C1\CCn2c1nc(=O)c1c(Cl)cccc12)CC,PBRM1 bromodomain,"thermal stability, DSF",,100 µM,ΔTm,10.3 °C
CCCN1CCCn2c1nc1c2c(=O)n(C)c(=O)n1C,"Adenosine receptor A2b (ADORA2B, Homo sapiens, UniProt P29275)","ligand displacement, radioligand",,"10 µM, cell membranes",inhibition,1%
Oc1ccc(-c2nc(-c3ccncc3)c(-c3ccc(F)cc3)[nH]2)cc1,"Bromodomain-containing protein 2, BD1 (BRD2, Homo sapiens, UniProt P25440)","thermal stability, DSF",,10 µM,ΔTm,1.18 °C
CC(C)(C)c1ccc(NC(c2ccccc2)c2ccc3ccccc3c2O)cc1 (centres unmarked),"CAAX prenyl protease 2 (Homo sapiens, UniProt Q9Y256)","enzyme activity, inhibitor",,10 µM,remaining activity,< 40%
Cc1cnc(Nc2ccc(OCCN3CCCC3)cc2)nc1Nc1cccc(S(=O)(=O)NC(C)(C)C)c1,PBRM1 BD2,"thermal stability, DSF",,10 µM,ΔTm,0.23 °C
CC/C=C1\CCn2c1nc(=O)c1c(Cl)cccc12,PBRM1 BD2,"thermal stability, DSF",,100 µM,ΔTm,-0.23 °C
